The record followed here is ChEMBL document CHEMBL4428060 (J Med Chem, 2016).

The source made the active and inactive calls. The rule behind the calls is not given here. Some results are limits rather than exact numbers.

The Ki is a dissociation constant, usually derived from enzyme kinetics or from competition with a known ligand. As a reminder, the EC50 is the concentration at which the effect is half-maximal. A word on the IC50: it is the midpoint of a concentration-inhibition curve.

Series [1] in a line: Metabolic stability in mouse liver microsomes assessed as compound remaining at 10 uM measured for 1 hr in presence of NADPH by LC/MS/MS analysis. In kind it is ADME, Microsome. The note with it: read-out: Stability. Summed up:
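Mouse liver microsomes 0.5 mg/mL in 100 mM potassium phosphate, pH 7.4, with NADPH regenerating system; compound 10 μM final. Testosterone as phase I positive control. Disappearance over time by LC/MS/MS; triplicate sampling.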
For orientation: Liver microsomes are vesicles of endoplasmic reticulum, rich in cytochrome P450 enzymes.

Series [2] has as its target Delta-type opioid receptor (Homo sapiens) (UniProt P41143). The experiment in a line: Binding affinity to delta opioid receptor (unknown origin) at 10 uM.
In the next series the target is T1, D(4) dopamine receptor (Homo sapiens, UniProt P21917).
T1 sequence (P21917 whole entry): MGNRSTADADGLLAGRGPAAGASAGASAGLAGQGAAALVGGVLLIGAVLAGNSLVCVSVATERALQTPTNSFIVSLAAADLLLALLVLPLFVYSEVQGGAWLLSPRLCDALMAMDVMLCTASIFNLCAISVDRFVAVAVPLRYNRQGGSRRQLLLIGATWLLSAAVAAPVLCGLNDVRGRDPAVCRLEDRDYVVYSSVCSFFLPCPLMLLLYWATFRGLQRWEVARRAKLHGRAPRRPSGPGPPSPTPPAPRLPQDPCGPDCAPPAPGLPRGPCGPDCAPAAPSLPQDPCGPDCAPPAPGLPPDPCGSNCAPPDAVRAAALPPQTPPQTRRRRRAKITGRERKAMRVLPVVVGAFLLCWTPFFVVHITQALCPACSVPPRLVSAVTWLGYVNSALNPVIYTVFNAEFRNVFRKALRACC
The series can be described thus: Displacement of [3H]N-methylspiperone from human dopamine D4.4 receptor expressed in HEK293 cell membranes incubated for 1 hr by liquid scintillation counting analysis. An outline of the steps: (§1)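 Membranes from HEK293 cells stably expressing human D2LR, D3R or D4.4R, 10 μg protein (D2LR, D3R) or 20 μg (D4.4R) per tube, in EBSS pH 7.4 with 0.2 mM sodium metabisulfite. [3H]N-methylspiperone 0.4 nM final. 13 half-log dilutions, 100 μM–100 pM or 10 μM–10 pM final. 10 μM butaclamol defined nonspecific binding. Triplicates, 1 h at room temperature, GF/B filtration. Ki by Cheng-Prusoff from IC50, at least three independent experiments.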
In general terms: In a radioligand displacement assay an active substance lowers the binding of a labelled ligand.

Series [3] addresses Kappa-type opioid receptor (Homo sapiens) (UniProt P41145). The experiment in a line: Binding affinity to kappa opioid receptor (unknown origin) at 10 uM.
In series [4] the test system is Mus musculus. The experiment in a line: Protection against oxycodone-induced locomotor sensitization in C57BL/6J mouse at 5 and 15 mg/kg, ip on day 1 followed by 5 and 15 mg/kg, ip pre-treated 15 mins before oxycodone challenge on day 2. In kind it is functional, organism-based.
Series [5] has as its system Mus musculus. The series can be described thus: Protection against oxycodone prime-induced locomotor sensitization in C57BL/6J mouse at 5 and 15 mg/kg, ip on day 1 followed by 5 and 15 mg/kg, ip pre-treated 15 mins before oxycodone challenge on day 2 followed by 72 hrs drug withdrawal before 4 mg/kg oxycodone injection on day 9. In kind it is functional, organism-based.

The target in series [6] is T2, D(3) dopamine receptor (Homo sapiens, UniProt P35462). The series can be described thus: Agonist activity at human dopamine D3 receptor expressed in CHO cells assessed as stimulation of mitogenesis incubated for 16 hrs in presence of [3H]thymidine by scintillation spectrometric analysis. In kind it is cell-based. Set-up: concentration or dose not given beside the values.

Series [7] is described as follows: Toxicity in Long-Evans rat assessed as induction of conditioned place preference at 15 mg/kg, ip. In kind it is organism-based. The conditions noted are these: in vivo. An outline of the steps: (§2)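 Rat CPP in 3-chamber apparatus; animals with preconditioning bias ≥200 s excluded. Alternating conditioning: oxycodone 3 mg/kg i.p. ×2 and saline ×2, counterbalanced, 40 min confinement; pretreatment saline or 5, 15 mg/kg i.p. 15 min before oxycodone. Home-cage oxycodone 3 mg/kg i.p. twice daily for four days. Drug-alone group: 15 mg/kg paired versus saline. Test 24 h later, 15 min; score = drug- minus saline-paired time; one-way ANOVA.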

Another series concerns Rattus norvegicus. The series can be described thus: Protection against oxycodone-induced conditioned place preference in ip dosed Long-Evans rat pretreated with compound 15 mins prior to oxycodone injection. In kind it is functional, organism-based. Summed up:
as §2

Series [8] deals with Mu-type opioid receptor (Homo sapiens) (UniProt P35372). The experiment in a line: Binding affinity to mu opioid receptor (unknown origin) at 10 uM.
Series [9] is described as follows: Toxicity in C57BL/6J mouse assessed as effect on basal locomotor activity at 5 to 15 mg/kg, ip measured every 20 mins for 2 hrs on day 1. In kind it is organism-based. The note with it: in vivo.
Series [10] deals with Mus musculus. The series can be described thus: Protection against oxycodone-induced hyperactivity in C57BL/6J mouse at 5 and 15 mg/kg, ip on day 1 followed by 5 and 15 mg/kg, ip pre-treated 15 mins before oxycodone challenge on day 2. In kind it is functional, organism-based.
Series [11] deals with T2, D(3) dopamine receptor. The experiment in a line: Antagonist activity at human dopamine D3 receptor expressed in CHO cells assessed as inhibition of quinpirole-stimulated mitogenesis incubated for 16 hrs in presence of [3H]thymidine by scintillation spectrometric analysis. In kind it is cell-based.
Series [12] deals with T3, 5-hydroxytryptamine receptor 2C (Homo sapiens, UniProt P28335).
T3 sequence (P28335 whole entry): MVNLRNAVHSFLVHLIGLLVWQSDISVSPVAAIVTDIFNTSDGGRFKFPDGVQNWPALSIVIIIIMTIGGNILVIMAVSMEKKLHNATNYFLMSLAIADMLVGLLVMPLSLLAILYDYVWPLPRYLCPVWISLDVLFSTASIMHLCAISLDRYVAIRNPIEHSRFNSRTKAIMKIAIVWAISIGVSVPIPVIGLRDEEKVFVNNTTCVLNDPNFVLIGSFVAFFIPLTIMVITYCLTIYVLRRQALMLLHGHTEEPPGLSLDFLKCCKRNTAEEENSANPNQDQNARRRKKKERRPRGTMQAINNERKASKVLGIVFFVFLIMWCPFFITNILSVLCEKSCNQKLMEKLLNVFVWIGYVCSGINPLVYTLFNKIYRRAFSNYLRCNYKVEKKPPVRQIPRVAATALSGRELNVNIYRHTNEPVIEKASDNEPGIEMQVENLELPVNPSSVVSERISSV
The series can be described thus: Displacement of [125I]DOI from 5-HT2C receptor (unknown origin).

The species named for series [13] is Homo sapiens. The series can be described thus: Selectivity ratio of Ki for human dopamine D4.4 receptor to Ki for human dopamine D2L receptor expressed in HEK293 cell membranes. In kind it is cell-based.
The species named for series [14] is Homo sapiens. The series can be described thus: Selectivity ratio of Ki for human dopamine D2L receptor to Ki for human dopamine D3 receptor expressed in HEK293 cell membranes. In kind it is cell-based. Summed up:
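Competition binding on membranes from HEK293 cells stably expressing human D2LR or D3R; 10 μg protein per tube in EBSS with 0.2 mM sodium metabisulfite, [3H]N-methylspiperone 0.4 nM final, 1 h at room temperature, GF/B filtration, scintillation counting.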

The target of series [15] is T4, 5-hydroxytryptamine receptor 1A (Homo sapiens, UniProt P08908).
T4 sequence (P08908 whole entry): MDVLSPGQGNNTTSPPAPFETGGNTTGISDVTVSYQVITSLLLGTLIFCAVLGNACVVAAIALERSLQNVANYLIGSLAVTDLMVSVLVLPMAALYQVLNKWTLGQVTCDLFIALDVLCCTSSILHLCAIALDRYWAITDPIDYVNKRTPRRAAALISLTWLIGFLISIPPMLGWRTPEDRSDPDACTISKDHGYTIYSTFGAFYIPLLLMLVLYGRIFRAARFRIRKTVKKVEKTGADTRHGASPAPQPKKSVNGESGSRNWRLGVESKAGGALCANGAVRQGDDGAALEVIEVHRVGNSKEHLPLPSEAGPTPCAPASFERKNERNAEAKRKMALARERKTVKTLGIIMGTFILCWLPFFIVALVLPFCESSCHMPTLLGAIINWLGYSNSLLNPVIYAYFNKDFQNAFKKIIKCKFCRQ
The series can be described thus: Displacement of [3H]-8-OH-DPAT from 5-HT1A receptor (unknown origin).

Series [16] addresses T5, 5-hydroxytryptamine receptor 1A (Homo sapiens) (UniProt P08908).
T5 sequence (whole entry): T4 sequence (P08908 whole entry)
The series can be described thus: (§3) Agonist activity at 5-HT1A receptor (unknown origin) by [35S]GTPgammaS binding assay. In kind it is functional. Set-up: concentration or dose not given beside the values. For orientation: GTPγS resists hydrolysis and so accumulates on activated G proteins.

The target in series [17] is T4, 5-hydroxytryptamine receptor 1A. The description is as §3. In kind it is functional.
A further series concerns the target D(2) dopamine receptor (Homo sapiens, UniProt P14416). The experiment in a line: Displacement of [3H]N-methylspiperone from human dopamine D2L receptor expressed in HEK293 cell membranes incubated for 1 hr by liquid scintillation counting analysis. An outline of the steps:
as §1

For series [18], the target named is 5-hydroxytryptamine receptor 2A (Homo sapiens, UniProt P28223). The series can be described thus: Displacement of [125I]DOI from 5-HT2A receptor (unknown origin).
The species named for series [19] is Homo sapiens. The series can be described thus: Selectivity ratio of Ki for human dopamine D4.4 receptor to Ki for human dopamine D3 receptor expressed in HEK293 cell membranes. In kind it is cell-based.
Series [20] concerns the target T2, D(3) dopamine receptor. The experiment in a line: Displacement of [3H]N-methylspiperone from human dopamine D3 receptor expressed in HEK293 cell membranes incubated for 1 hr by liquid scintillation counting analysis. Summed up:
as §1

T2 sequence (P35462 whole entry): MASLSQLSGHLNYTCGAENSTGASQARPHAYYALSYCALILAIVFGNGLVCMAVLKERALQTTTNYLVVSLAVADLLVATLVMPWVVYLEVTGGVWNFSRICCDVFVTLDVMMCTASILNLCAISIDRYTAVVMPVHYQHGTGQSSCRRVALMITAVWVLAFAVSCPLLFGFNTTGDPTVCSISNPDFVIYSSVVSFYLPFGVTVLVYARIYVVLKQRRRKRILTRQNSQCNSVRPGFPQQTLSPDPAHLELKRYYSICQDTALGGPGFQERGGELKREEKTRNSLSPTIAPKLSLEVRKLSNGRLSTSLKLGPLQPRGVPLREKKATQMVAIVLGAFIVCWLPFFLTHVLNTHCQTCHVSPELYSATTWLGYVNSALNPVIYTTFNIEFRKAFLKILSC
Chain of 5-hydroxytryptamine receptor 2A (P28223 whole entry): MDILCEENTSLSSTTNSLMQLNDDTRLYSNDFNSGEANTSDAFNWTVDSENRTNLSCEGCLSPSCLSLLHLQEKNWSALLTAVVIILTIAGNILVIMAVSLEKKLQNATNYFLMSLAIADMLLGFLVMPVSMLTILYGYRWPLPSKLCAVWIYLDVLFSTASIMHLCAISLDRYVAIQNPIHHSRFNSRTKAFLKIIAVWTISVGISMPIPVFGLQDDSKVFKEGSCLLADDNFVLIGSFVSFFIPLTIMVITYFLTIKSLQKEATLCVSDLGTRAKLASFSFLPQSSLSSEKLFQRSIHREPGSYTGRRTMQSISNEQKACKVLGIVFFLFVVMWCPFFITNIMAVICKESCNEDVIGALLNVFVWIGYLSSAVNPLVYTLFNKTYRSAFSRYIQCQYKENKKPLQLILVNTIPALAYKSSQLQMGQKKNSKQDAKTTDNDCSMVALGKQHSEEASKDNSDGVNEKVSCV
Chain of D(2) dopamine receptor (P14416 whole entry): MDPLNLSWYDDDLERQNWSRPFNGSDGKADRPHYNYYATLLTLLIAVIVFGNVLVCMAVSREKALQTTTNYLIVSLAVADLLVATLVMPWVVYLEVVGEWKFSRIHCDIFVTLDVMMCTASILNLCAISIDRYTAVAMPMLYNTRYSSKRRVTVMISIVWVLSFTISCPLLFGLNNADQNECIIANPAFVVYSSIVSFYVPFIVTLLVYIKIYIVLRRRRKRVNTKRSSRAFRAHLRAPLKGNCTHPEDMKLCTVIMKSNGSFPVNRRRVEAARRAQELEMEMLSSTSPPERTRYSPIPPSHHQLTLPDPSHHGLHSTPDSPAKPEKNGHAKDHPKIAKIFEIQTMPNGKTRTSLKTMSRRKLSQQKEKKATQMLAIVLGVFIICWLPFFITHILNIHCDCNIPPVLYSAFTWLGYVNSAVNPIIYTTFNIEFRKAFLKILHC
Chain of Kappa-type opioid receptor (Homo sapiens) (P41145 whole entry): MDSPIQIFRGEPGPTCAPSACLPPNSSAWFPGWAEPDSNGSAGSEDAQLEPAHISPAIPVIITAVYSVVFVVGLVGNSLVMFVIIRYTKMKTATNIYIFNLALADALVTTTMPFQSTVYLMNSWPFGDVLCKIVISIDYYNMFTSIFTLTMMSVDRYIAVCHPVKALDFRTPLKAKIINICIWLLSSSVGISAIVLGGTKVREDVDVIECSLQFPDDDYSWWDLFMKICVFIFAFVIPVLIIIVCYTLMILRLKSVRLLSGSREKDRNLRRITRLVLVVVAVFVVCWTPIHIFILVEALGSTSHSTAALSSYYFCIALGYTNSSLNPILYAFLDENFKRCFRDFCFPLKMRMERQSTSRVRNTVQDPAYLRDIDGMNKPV
Chain of Delta-type opioid receptor (Homo sapiens) (P41143 whole entry): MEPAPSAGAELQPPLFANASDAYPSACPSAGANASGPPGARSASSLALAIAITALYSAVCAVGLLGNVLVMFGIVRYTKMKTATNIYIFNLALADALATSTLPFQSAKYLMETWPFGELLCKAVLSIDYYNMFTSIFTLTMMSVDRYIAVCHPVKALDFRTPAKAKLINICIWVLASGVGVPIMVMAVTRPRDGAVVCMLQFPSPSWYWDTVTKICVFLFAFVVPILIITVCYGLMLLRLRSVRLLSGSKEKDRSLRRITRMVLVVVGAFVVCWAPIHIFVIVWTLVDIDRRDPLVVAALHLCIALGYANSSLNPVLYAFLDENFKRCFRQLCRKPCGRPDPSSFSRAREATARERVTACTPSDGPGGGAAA
Chain of Mu-type opioid receptor (Homo sapiens) (P35372 whole entry): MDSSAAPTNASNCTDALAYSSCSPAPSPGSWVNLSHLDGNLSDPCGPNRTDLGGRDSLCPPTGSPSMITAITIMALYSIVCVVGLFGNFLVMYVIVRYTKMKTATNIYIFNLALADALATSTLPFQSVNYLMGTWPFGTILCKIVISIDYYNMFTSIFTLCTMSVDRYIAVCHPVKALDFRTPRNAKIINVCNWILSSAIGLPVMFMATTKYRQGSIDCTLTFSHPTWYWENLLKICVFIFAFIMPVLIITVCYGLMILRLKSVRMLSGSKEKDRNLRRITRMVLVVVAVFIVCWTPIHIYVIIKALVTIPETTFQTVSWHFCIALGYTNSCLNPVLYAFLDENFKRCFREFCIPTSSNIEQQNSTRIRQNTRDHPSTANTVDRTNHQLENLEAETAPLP

`CCc1cc(Cl)c(OC)c(N2CCN(CC(O)CCNC(=O)c3cc4ccccc4[nH]3)CC2)c1` (stereo unspecified): in [1], the remaining at 1 h, 10 µM is more than 80%. Further, the outcome in [2], in series [3] and in series [8] was inactive. Further, the inhibition constant (Ki) on D(4) dopamine receptor was found to be 13900 nM. Further, the result in the series with Mus musculus [4], in the series with Mus musculus [5] and in the series on Mus musculus [10] was Active. For the same compound, the Activity at D(3) dopamine receptor [6] is 6.7%; in series [7], “Non-Toxic”; in the series with Rattus norvegicus it was “Dose-dependent effect”; in [9], “Non-Toxic”. For the same compound, the EC50 on D(3) dopamine receptor [6] was more than 8300 nM.
Turning to `CCc1cccc(N2CCNCC2)c1Cl`, the inhibition constant Ki on D(4) dopamine receptor stood at 316 nM; in series [12], 5.4 nM; in series [15], 70.3 nM; at D(2) dopamine receptor, 139 nM; in series [18] it was 7 nM; on D(3) dopamine receptor [20] it was 31.1 nM. Also, on D(3) dopamine receptor [11], the IC50 was more than 10000 nM. In addition, the Ratio Ki in the series filed under Homo sapiens [13] was determined as 2.3; in the series filed under Homo sapiens [14] it was 4.5; in the series listed under Homo sapiens [19] it was 10. Besides, the Activity on D(3) dopamine receptor [6] was determined as 64.7%; in series [16], 90.1%. Besides, the EC50 worked out at 17.9 nM at D(3) dopamine receptor [6] and 77 nM in series [17].
Consider `CCCCN1CCN(c2cccc(CC)c2Cl)CC1`, for which the Ki is 65.1 nM on D(4) dopamine receptor; 222 nM in series [12]; 37 nM in series [15]; 2.93 nM on D(2) dopamine receptor; 53 nM in [18]; 0.363 nM on D(3) dopamine receptor [20]. Further, the half-maximal inhibitory concentration (IC50) at D(3) dopamine receptor [11] amounted to 63 nM. Further, the Ratio Ki in the series listed under Homo sapiens [13] amounted to 22; in the series listed under Homo sapiens [14], 8.1; in the series filed under Homo sapiens [19] it was 179. Also, the figures for the Activity (at D(3) dopamine receptor [6]; in series [16]) were 29.1% and 90.8%, respectively. Besides, the 50% effective concentration (EC50) at D(3) dopamine receptor [6] amounted to 590 nM; in series [17], 48 nM.
